What was measured:
[1] = biological target: Cytochrome P450 3A4 (Homo sapiens, UniProt P08684); assay: Decrease in CYP3A4 activity in human hepatocytes assessed as 6-betahydroxytestosterone formation using testosterone as substrate at 2.5 uM incubated for 3 days prior to substrate challenge for 30 mins by LC-MS/MS analysis; type: ADME, cell-based, Hepatocyte; settings: 0.5 h
Method in brief: (§1)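 Hepatocytes from 3 donors were plated on collagen I and cultured 2 days, then treated 3 days with carfilzomib (0.1–2.5 µM), 0.08% DMSO, rifampicin 20 µM or β-naphthoflavone 20 µM, renewed daily. Cells were then incubated in serum-free medium in triplicate with testosterone 200 µM (CYP3A, 30 min, 6β-hydroxytestosterone) or phenacetin 100 µM (CYP1A2, 60 min, acetaminophenol). Products were measured by LC-MS/MS and expressed relative to DMSO.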

[2] = system: Plasma; assay: Drug metabolism in plasma of iv dosed human patient with relapsed and refractory hematological malignancies assessed as morpholino-hPhe-Leu metabolite formation administered on days 1, 2, 8, 9, 15 and 16 of 28-day cycle over 2 to 10 mins by LC-MS/MS analysis; type: ADME, organism-based; settings: in vivo
[3] = AUC last in human patient with relapsed solid tumor at 20 mg/m'2, iv administered on days 1, 2, 8, 9, 15 and 16 of 28-day cycle over 2 to 10 mins measured on day 1 of cycle 1 by LC-MS/MS analysis; type: ADME, organism-based; design: route intravenous, time 0 - last; settings: plasma
Method in brief: (§2)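 Patients with relapsed solid tumors (n=3) received carfilzomib IV at 20 mg/m2. Plasma was sampled on Days 1 and 16 of Cycle 1 before dosing, at end of administration, and at 5, 15, 30 min and 1, 2, 4 h after. Samples underwent solid phase extraction and LC-MS/MS with d10-carfilzomib internal standard over 0.100–200 ng/mL. Parameters were derived noncompartmentally (constant IV infusion model) from actual elapsed time from infusion start.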

[4] = biological target: T1, Cytochrome P450 1A2 (Homo sapiens, UniProt P05177); assay: Inhibition of CYP1A2 in human liver microsomes using phenacetin as substrate after 5 mins by LC-MS/MS analysis; type: ADME
T1 sequence (P05177 whole entry): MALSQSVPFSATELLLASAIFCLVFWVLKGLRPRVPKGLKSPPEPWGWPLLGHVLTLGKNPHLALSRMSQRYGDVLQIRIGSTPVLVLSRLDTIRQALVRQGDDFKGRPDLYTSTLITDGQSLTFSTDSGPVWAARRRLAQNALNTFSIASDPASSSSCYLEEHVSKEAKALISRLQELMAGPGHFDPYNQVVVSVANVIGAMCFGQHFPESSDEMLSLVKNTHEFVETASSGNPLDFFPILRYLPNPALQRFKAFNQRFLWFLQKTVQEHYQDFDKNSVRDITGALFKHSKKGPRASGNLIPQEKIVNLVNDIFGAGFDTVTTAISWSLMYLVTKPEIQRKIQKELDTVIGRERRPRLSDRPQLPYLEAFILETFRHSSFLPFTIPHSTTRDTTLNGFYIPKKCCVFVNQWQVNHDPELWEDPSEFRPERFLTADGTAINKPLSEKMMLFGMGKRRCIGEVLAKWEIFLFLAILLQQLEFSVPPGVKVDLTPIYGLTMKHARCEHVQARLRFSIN
Method in brief: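 Pooled HLM from 16 donors were incubated at 37°C in duplicate with carfilzomib 0.01–10 µM and probe substrate at about its Km. Substrates were phenacetin, amodiaquine, diclofenac, S-mephenytoin, dextromethorphan, testosterone and midazolam. Protein was 0.1 mg/mL, or 0.05 mg/mL with midazolam. Reactions ran 5 min without preincubation, then were quenched with acetonitrile. Metabolites were measured by LC-MS/MS relative to 0.5% acetonitrile controls.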

[5] = biological target: CYP3A (Homo sapiens, UniProt P08684+P20815+P24462+Q9HB55); assay: Time-dependent inhibition of CYP3A in human liver microsomes assessed as midazolam 1'-hydroxylation using midazolam as substrate by LC-MS/MS analysis; type: ADME; settings: probe midazolam (1'-hydroxylation)
Method in brief: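 Pooled HLM (16 donors, mixed sex), 37°C, duplicate. IC50: carfilzomib 0.01–10 µM preincubated 30 min, then midazolam near Km (3.8 µM) at 0.05 mg/mL protein, 5 min, LC-MS/MS, relative to 0.5% acetonitrile control. KI/kinact: 0–8 µM preincubated 0–30 min with 1.25 mg/mL HLM plus NADPH-generating system, diluted 25-fold, midazolam 40 µM for 5 min.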

[6] = AUC infinity in human patient with relapsed solid tumor at 20 mg/m'2, iv administered on days 1, 2, 8, 9, 15 and 16 of 28-day cycle over 2 to 10 mins measured on day 16 of cycle 1 by LC-MS/MS analysis; type: ADME, organism-based; design: time infinity, route intravenous; settings: plasma; method in brief: as §2
[7] = biological target: T1, Cytochrome P450 1A2; assay: Drug metabolism in pooled human hepatocytes assessed as disapperance rate at 1 uM by LC-MS/MS analysis in presence of 30 uM CYP1A2 inhibitor furafylline; type: ADME, cell-based, Hepatocyte
Method in brief: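 Pooled human hepatocytes in suspension (~0.5 x 10^6 viable cells/mL) were incubated with 1 µM carfilzomib at 37°C under 5% CO2, with or without isoform-selective CYP chemical inhibitors. Reactions were quenched with acetonitrile at 0, 15, 30, 60 and 120 min. Carfilzomib was quantified by non-validated LC-MS/MS after protein precipitation.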

[8] = Drug excretion in urine of iv dosed human patient with relapsed and refractory hematological malignancies assessed as morpholino-hPhe-Leu-Phe-Leu-diol metabolite formation administered on days 1, 2, 8, 9, 15 and 16 of 28-day cycle over 2 to 10 mins by LC-MS/MS analysis; type: ADME, organism-based; settings: in vivo
[9] = biological target: T2, Cytochrome P450 3A (Homo sapiens, UniProt P08684+P20815+Q9HB55+P24462); assay: Decrease in CYP3A activity in human hepatocytes assessed as 6-betahydroxytestosterone formation using testosterone as substrate incubated for 3 days prior to substrate challenge for 30 mins by LC-MS/MS analysis; type: ADME, cell-based, Hepatocyte; settings: 0.5 h; method in brief: as §1
[10] = biological target: T2, Cytochrome P450 3A; assay: Decrease in CYP3A activity in rifampin-treated human hepatocytes assessed as 6-betahydroxytestosterone formation using testosterone as substrate at 2.5 uM after 30 mins by LC-MS/MS analysis; type: ADME, cell-based, Hepatocyte; settings: 0.5 h
Method in brief: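 Hepatocytes induced 3 days with 20 µM rifampicin were exposed to fresh medium containing 2.5 µM carfilzomib for 30 min and washed once. They were then incubated with testosterone 200 µM, and 6β-hydroxytestosterone was measured by LC-MS/MS.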

[11] = Plasma clearance in human patient with relapsed solid tumor at 20 mg/m'2, iv administered on days 1, 2, 8, 9, 15 and 16 of 28-day cycle over 2 to 10 mins measured on day 16 of cycle 1 by LC-MS/MS analysis; type: ADME, organism-based; method in brief: as §2
[12] = system: Plasma; assay: Drug metabolism in plasma of human multiple myeloma patient assessed as morpholino-hPhe-Leu metabolite formation at 15 mg/m'2, iv administered as single dose measured within first 30 mins after end of drug infusion by LC-MS/MS analysis; type: ADME, organism-based; settings: in vivo, 0.5 h
Method in brief: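 Patients with multiple myeloma received a single 15 mg/m2 carfilzomib dose. Plasma was sampled pre-dose, at end of infusion, at 5, 15, 30 min and at 1, 1.5, 2, 4, 6, 24 h. Samples were protein-precipitated and analyzed by LC-MS/MS (metabolites 0.500–500 ng/mL) with deuterated internal standards.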

Cytochrome P450 3A4, sequence (P08684 whole entry): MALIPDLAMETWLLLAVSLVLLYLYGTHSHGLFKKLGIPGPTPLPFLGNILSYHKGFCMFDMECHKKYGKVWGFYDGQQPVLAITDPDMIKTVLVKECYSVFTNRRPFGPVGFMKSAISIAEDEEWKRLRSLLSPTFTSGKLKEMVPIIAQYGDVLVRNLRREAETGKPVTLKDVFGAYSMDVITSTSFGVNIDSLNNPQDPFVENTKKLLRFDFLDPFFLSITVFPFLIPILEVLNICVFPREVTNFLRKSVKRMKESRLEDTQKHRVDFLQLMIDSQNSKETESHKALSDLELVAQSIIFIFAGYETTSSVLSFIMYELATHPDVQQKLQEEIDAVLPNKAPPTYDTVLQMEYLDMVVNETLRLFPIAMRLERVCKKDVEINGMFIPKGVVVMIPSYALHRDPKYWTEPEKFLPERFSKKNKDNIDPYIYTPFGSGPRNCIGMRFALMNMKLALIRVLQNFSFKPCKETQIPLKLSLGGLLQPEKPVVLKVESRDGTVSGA

## CC(C)C[C@H](NC(=O)[C@H](CCc1ccccc1)NC(=O)CN1CCOCC1)C(=O)N[C@@H](Cc1ccccc1)C(=O)N[C@@H](CC(C)C)C(=O)[C@@]1(C)CO1 [CARFILZOMIB]
[1]
  inhibition (INH): 45%
[2]
  Drug metabolism: metabolite_detected
[3]
  AUC(0-t): 238 ng·h/mL
[4]
  IC50: > 10 µM
[5]
  Ki: 11 µM
  kinact: 0.00167 s⁻¹
[6]
  AUC(0-inf): 301 ng·h/mL
[7]
  Drug metabolism: 0.016 min⁻¹
[8]
  Drug excretion: metabolite_detected
[9]
  inhibition (INH): Dose-dependent effect
[10]
  inhibition (INH): 14%
[11]
  clearance: 2270 mL/min
[12]
  Drug metabolism: metabolite_detected

Reference: ChEMBL document CHEMBL3526139, “Clinical pharmacokinetics, metabolism, and drug-drug interaction of carfilzomib” (Drug Metab Dispos, 2013)
